# Assay results from ChEMBL document CHEMBL1131058, “Studies on quinazolines and 1,2,4-benzothiadiazine 1,1-dioxides. 8.1, 2 synthesis and pharmacological evaluation of tricyclic fused quinazolines and 1,2,4-benzothiadiazine 1,1-dioxides as potential alpha1-adrenoceptor antagonists” (J Med Chem, 1998).
# Tests used:
# Histamine H1 receptor = Histamine H1 receptor (Cavia porcellus, UniProt P31389); test: Compound is evaluated for binding affinity towards Histamine H1 receptor using [3H]pyrilamine in guinea pig lung; assay type: tissue-based
# Sequence of Histamine H1 receptor (P31389 whole entry): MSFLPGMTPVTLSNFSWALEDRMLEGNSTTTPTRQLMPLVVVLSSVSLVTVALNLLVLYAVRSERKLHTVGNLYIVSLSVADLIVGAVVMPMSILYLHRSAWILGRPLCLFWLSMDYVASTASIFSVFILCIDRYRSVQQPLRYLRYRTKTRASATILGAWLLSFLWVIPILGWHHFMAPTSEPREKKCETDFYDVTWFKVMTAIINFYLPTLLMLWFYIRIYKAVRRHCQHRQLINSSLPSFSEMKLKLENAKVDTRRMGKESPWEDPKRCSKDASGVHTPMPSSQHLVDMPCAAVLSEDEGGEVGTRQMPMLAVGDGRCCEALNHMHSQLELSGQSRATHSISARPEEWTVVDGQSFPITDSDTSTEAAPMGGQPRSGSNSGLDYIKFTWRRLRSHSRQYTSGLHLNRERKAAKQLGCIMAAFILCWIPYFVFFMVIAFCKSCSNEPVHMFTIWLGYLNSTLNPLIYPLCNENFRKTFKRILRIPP
# How it was run: (§1)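 Contract radioligand competition binding. Sources: 5-HT1 and 5-HT1A in rat brain cortex; 5-HT2 and σ2 in rat brain; σ in guinea pig brain; D2, rhD2 and rhD3 in CHO cells with [³H]spiperone; H1 in guinea pig lung with [³H]pyrilamine. Inhibition constants reported; no constant given where inhibition at 10 µM was below 50%.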
# [1] = Selectivity ratio for binding affinity towards alpha2 and alpha-1 adrenoceptors
# How it was run: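 Ratio of α2 Ki ([³H]clonidine binding) to α1 Ki ([³H]prazosin binding), both measured in rat cortical membrane competition assays.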
# [2] = molecular target: Sodium channel alpha subunits; brain (Types I, II, III) (Rattus norvegicus, UniProt P04775+P04774+P08104); test: Displacement of [3H]batrachotoxin from rat brain sodium channel; assay type: tissue-based
# How it was run: (§2)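 Radioligand competition binding was done by an outside contract lab (Pan Lab). Inhibition constants (Ki) were derived from displacement of the stated tritiated ligand. Each compound was tested at 10 µM. Where inhibition at that concentration stayed below 50%, no Ki was reported.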
# [3] = molecular target: Serotonin 1 (5-HT1) receptor (Rattus norvegicus, UniProt P28564+P30940+P19327+P28565); test: Compound is evaluated for binding affinity towards 5-hydroxytryptamine 1 receptor using [3H]5-HT in rat brain cortex; assay type: tissue-based; how it was run: as §1
# [4] = molecular target: T1, 5-hydroxytryptamine receptor 1A (Rattus norvegicus, UniProt P19327); test: Compound is evaluated for binding affinity towards 5-hydroxytryptamine 1A receptor using [3H]-8-OH- -DPAT in rat brain cortex; assay type: tissue-based; how it was run: as §1
# T1 sequence (P19327 whole entry): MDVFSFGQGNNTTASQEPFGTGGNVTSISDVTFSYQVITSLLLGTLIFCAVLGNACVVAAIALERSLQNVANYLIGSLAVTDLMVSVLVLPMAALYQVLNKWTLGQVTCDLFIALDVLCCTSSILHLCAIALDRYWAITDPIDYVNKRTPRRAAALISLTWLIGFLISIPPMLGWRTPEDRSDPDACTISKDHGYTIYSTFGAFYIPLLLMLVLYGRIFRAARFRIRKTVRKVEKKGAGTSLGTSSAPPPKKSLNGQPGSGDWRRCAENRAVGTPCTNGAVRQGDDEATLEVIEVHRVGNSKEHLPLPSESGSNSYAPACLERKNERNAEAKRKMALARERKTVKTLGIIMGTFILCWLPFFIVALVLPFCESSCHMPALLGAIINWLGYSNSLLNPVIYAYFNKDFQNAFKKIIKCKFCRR
# [5] = molecular target: Serotonin 2 (5-HT2) receptor (Rattus norvegicus, UniProt P30994+P08909+P14842); test: Compound is evaluated for binding affinity towards 5-hydroxytryptamine 2 receptor using [3H]ketanserin in rat brain; assay type: tissue-based; how it was run: as §1
# [6] = molecular target: T2, Alpha-1B adrenergic receptor (Rattus norvegicus, UniProt P15823); test: Displacement of [3H]prazosin from Alpha-1B adrenergic receptor of rat liver membrane
# T2 sequence (P15823 whole entry): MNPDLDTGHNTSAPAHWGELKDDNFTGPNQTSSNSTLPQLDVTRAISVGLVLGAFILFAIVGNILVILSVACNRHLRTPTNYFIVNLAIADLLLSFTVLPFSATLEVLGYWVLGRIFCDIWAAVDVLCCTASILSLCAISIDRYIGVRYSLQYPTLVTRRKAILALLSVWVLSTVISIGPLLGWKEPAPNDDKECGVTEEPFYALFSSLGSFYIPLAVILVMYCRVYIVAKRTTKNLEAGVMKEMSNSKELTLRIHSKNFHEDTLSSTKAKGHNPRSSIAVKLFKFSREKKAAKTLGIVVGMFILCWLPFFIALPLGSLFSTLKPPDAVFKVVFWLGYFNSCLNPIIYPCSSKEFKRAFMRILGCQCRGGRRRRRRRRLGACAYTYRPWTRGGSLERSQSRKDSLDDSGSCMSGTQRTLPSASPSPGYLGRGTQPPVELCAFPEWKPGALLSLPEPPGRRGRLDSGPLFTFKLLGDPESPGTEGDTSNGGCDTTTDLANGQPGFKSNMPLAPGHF
# How it was run: (§3)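 Triplicate competition binding against 0.2-0.25 nM [³H]prazosin in Tris buffer pH 7.4, 30 min at room temperature. Competitor range 0.1-200 nM. Nonspecific binding defined with 10 µM phentolamine. Reaction stopped by GF/B filtration with two cold Tris washes. Membrane protein 300-400 µg per assay. Ki calculated from the data; mean ± SEM of 3-6 experiments.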
# [7] = molecular target: T3, Alpha-1A adrenergic receptor (Rattus norvegicus, UniProt P43140); test: Displacement of [3H]prazosin from Alpha-1A adrenergic receptor of rat submaxillary gland membranes; assay type: cell membranes, Membrane; how it was run: as §3
# T3 sequence (P43140 whole entry): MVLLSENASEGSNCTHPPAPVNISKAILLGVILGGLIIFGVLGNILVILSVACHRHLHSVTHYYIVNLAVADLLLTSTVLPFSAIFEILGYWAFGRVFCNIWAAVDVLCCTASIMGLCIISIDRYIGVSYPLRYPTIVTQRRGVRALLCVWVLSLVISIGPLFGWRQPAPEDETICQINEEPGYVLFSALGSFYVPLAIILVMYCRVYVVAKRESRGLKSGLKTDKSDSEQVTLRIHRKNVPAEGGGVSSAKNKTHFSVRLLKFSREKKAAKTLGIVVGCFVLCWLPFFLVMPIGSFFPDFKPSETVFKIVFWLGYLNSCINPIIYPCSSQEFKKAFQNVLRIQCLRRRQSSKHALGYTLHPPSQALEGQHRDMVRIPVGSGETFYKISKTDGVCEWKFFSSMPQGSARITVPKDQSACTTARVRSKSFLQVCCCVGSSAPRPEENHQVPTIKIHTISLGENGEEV
# [8] = molecular target: T4, Alpha-2A adrenergic receptor (Homo sapiens, UniProt P08913); test: Compound is evaluated for binding affinity towards Alpha-2A adrenergic receptor using [3H]MK912
# T4 sequence (P08913 whole entry): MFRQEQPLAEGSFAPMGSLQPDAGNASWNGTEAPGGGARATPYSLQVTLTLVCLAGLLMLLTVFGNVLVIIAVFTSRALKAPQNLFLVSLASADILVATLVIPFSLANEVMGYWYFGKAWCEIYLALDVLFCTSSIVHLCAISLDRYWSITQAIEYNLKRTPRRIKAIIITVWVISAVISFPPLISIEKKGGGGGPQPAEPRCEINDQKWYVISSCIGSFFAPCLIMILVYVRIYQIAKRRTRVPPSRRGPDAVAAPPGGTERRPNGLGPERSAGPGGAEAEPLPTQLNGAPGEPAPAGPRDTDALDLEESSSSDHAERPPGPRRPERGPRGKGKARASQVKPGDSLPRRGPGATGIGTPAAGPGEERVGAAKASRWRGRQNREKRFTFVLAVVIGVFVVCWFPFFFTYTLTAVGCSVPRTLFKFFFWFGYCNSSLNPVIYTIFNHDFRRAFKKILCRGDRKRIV
# D(2) dopamine receptor [9] = molecular target: T5, D(2) dopamine receptor (Homo sapiens, UniProt P14416); test: Compound is evaluated for binding affinity towards recombinant human Dopamine receptor D2 using [3H]spiperone in CHO cells; assay type: cell-based; how it was run: as §1
# T5 sequence (P14416 whole entry): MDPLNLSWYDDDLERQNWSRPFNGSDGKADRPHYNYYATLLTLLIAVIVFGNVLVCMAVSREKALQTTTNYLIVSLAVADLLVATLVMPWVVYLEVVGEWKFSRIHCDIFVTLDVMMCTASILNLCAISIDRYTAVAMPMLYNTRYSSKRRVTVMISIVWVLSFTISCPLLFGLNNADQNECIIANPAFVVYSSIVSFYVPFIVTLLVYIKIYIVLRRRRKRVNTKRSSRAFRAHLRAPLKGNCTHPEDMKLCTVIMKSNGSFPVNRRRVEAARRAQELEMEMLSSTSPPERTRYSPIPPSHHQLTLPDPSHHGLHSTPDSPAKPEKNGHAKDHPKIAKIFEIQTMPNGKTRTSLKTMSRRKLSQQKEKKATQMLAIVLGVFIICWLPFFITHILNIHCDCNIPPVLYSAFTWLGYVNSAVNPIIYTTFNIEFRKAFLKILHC
# [10] = molecular target: T6, Alpha-2B adrenergic receptor (Homo sapiens, UniProt P18089); test: Compound is evaluated for binding affinity towards Alpha-2B adrenergic receptor using [3H]yohimbine
# T6 sequence (P18089 whole entry): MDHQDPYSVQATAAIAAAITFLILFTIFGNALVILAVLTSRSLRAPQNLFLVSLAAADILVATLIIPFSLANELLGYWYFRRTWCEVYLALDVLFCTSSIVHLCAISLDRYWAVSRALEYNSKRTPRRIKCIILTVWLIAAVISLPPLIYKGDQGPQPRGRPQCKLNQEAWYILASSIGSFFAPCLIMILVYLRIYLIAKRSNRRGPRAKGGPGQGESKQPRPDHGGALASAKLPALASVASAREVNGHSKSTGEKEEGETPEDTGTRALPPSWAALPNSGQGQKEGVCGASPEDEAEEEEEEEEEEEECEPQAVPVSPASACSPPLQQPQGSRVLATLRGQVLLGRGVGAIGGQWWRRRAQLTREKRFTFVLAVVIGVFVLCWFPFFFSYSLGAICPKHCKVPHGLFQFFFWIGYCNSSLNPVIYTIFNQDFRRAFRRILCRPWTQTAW
# Sigma 2 receptor [11] = test: (§4) Binding affinity towards Sigma 2 receptor using [3H]ifenprodil in rat brain; assay type: tissue-based; how it was run: as §1
# D(2) dopamine receptor [12] = molecular target: T5, D(2) dopamine receptor; test: Compound is evaluated for binding affinity towards Dopamine receptor D2 using [3H]spiperone in CHO cells at 10 uM; assay type: cell-based
# D(3) dopamine receptor [13] = molecular target: T7, D(3) dopamine receptor (Homo sapiens, UniProt P35462); test: Compound is evaluated for binding affinity towards recombinant human Dopamine receptor D3 using [3H]spiperone in CHO cells at 10 uM; assay type: cell-based
# T7 sequence (P35462 whole entry): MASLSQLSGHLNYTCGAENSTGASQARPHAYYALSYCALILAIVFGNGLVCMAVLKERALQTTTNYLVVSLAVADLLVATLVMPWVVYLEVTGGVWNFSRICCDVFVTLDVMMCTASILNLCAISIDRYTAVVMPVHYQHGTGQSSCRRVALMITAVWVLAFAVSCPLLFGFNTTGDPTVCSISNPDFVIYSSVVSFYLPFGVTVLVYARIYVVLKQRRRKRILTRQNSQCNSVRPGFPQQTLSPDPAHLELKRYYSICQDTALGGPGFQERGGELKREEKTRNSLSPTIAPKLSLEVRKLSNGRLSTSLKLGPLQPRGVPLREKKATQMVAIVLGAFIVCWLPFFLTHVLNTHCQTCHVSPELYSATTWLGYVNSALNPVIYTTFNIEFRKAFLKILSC
# How it was run: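 Single-concentration screen at 10 µM in contract radioligand binding assays. Records whether inhibition of specific radioligand binding stayed below 50%.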
# [14] = molecular target: Alpha-2B adrenergic receptor (Homo sapiens) (UniProt P18089); test: Compound is evaluated for binding affinity towards Alpha-2B adrenergic receptor using [3H]yohimbine at 10 uM
# D(3) dopamine receptor [15] = molecular target: T7, D(3) dopamine receptor; test: Compound is evaluated for binding affinity towards recombinant human Dopamine receptor D3 using [3H]spiperone in CHO cells; assay type: cell-based; how it was run: as §1
# [16] = molecular target: Sodium channel alpha subunits; brain (Types I, II, III) (Rattus norvegicus) (UniProt P04775+P04774+P08104); test: Displacement of [3H]batrachotoxin from rat brain sodium channel at 10 uM; assay type: tissue-based; how it was run: as §2
# D(2) dopamine receptor [17] = molecular target: T5, D(2) dopamine receptor; test: Compound is evaluated for binding affinity towards Dopamine receptor D2 using [3H]spiperone in CHO cells; assay type: cell-based; how it was run: as §1
# [18] = molecular target: Alpha-2A adrenergic receptor (Homo sapiens) (UniProt P08913); test: Compound is evaluated for binding affinity towards Alpha-2A adrenergic receptor using [3H]MK912 at 10 uM
# Sigma 2 receptor [19] = test: as §4; assay type: tissue-based; conditions: concentration not given here; how it was run: as §2
# [20] = molecular target: Serotonin 1 (5-HT1) receptor (Rattus norvegicus) (UniProt P28564+P30940+P19327+P28565); test: Compound is evaluated for binding affinity towards 5-hydroxytryptamine 1 receptor using [3H]5-HT in rat brain cortex at 10 uM; assay type: tissue-based; how it was run: as §2
Compound,Ki (Histamine H1 receptor) [nM],Ratio [1],Ki [4] [nM],Ki [5] [nM],Ki [6] [nM],Ki [7] [nM],Ki (D(2) dopamine receptor [9]) [nM],further results
COc1ccccc1N1CCN(CCn2c(=O)[nH]c3ccccc3c2=O)CC1,685,6400,16,180,1.1,0.5,132,Ki [2]: 3680 nM; Ki [3]: 1510 nM; Ki [8]: 1810 nM; Ki [10]: 56 nM; Ki (Sigma 2 receptor [11]): 2500 nM; Ki (D(2) dopamine receptor [12]): 32 nM; Ki (D(3) dopamine receptor [13]): 73 nM
COc1ccccc1N1CCN(CC2CN=C3c4ccccc4NC(=O)N32)CC1 (stereo not drawn),2320,2820,155,377,0.67,0.26,239,inhibition [14]: < 50%; Ki (D(3) dopamine receptor [15]): 985 nM; inhibition [16]: < 50%; Ki (D(2) dopamine receptor [17]): 158 nM; inhibition [18]: < 50%; inhibition (Sigma 2 receptor [19]): < 50%; inhibition [20]: < 50%
